Data: ChEMBL document CHEMBL1127405, “Synthesis and antitumor evaluation of bis[(pivaloyloxy)methyl] 2'-deoxy-5-fluorouridine 5'-monophosphate (FdUMP): a strategy to introduce nucleotides into cells” (J Med Chem, 1994)

Experiments:
CHO [1] = test: The minimun drug concentration that gives rise to colonies containing fewer than 50 cells after incubation at 37 degree C against chinese hamster ovary cells; format: functional, cell-based; details: Cricetulus griseus
In short: (§1)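 About 200 cells per dish were grown as clones in drug at 0, 0.5, 1.5, 5, 10, 50 or 100 μM for 7 d at 37 °C in humidified CO2. Colonies were fixed with 10% formaldehyde and stained with 0.1% crystal violet. The value is the lowest tested concentration giving colonies of fewer than 50 cells.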

CHO [2] = test: The minimun drug concentration that gives rise to colonies containing fewer than 50 cells after incubation at 37 degree C against chinese hamster ovary cells 20 fold resistant to fluoroudine; format: functional, cell-based; details: Cricetulus griseus; in short: as §1
Mus musculus [3] = test: The compound was tested for increase in life span for mice implanted intraperitoneally with P-388/FU Leukemia cell line at 360 mg/kg; format: functional; details: P388, ip, route intraperitoneal
In short: (§2)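 Male BDF1 mice, six per group, implanted ip with 1×10^6 P-388/0 or P-388/FU cells on day 0. Dosed ip daily for 5 days from 24 h post-implant, in saline or Emulphor 620 vehicle. Mice observed until death. %ILS = (T/C − 1)×100, from median survival of treated mice (T) versus saline-treated controls (C).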

Mus musculus [4] = test: The compound was tested for increase in life span for mice implanted intraperitoneally with P-388/0 Leukemia cell line at 160 mg/kg; format: functional; details: P388, ip, route intraperitoneal; in short: as §2
Mus musculus [5] = test: The compound was tested for increase in life span for mice implanted intraperitoneally with P-388/FU Leukemia cell line at 160 mg/kg; format: functional; details: P388, ip, route intraperitoneal; in short: as §2
Mus musculus [6] = test: The compound was tested for increase in life span for mice implanted intraperitoneally with P-388/0 Leukemia cell line at 240 mg/kg; format: functional; details: P388, ip, route intraperitoneal; in short: as §2
Mus musculus [7] = test: The compound was tested for increase in life span for mice implanted intraperitoneally with P-388/0 Leukemia cell line at 360 mg/kg; format: functional; details: P388, ip, route intraperitoneal; in short: as §2
Mus musculus [8] = test: The compound was tested for increase in life span for mice implanted intraperitoneally with P-388/FU Leukemia cell line at 240 mg/kg; format: functional; details: P388, ip, route intraperitoneal; in short: as §2
Mus musculus [9] = test: The compound was tested for mean survival time for 15 mice implanted Intraperitoneally with P-388/0 Leukemia cell line at 160 mg/kg; format: functional; details: route intraperitoneal
In short: (§3)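 P-388/0 or P-388/FU cells (1×10^6) implanted ip into male BDF1 mice on day 0. Dosing was ip, daily for 5 consecutive days beginning 24 h later, in saline or Emulphor 620 vehicle. Six mice per treated group. Animals followed to death and median survival time recorded in days. The control group had 15 mice.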

Mus musculus [10] = test: The compound was tested for mean survival time for 15 mice implanted Intraperitoneally with P-388/0 Leukemia cell line at 240 mg/kg; format: functional; details: route intraperitoneal; in short: as §3
Mus musculus [11] = test: The compound was tested for mean survival time for 15 mice implanted Intraperitoneally with P-388/0 Leukemia cell line at 360 mg/kg; format: functional; details: route intraperitoneal; in short: as §3
Mus musculus [12] = test: The compound was tested for mean survival time for 15 mice implanted Intraperitoneally with P-388/FU Leukemia cell line at 160 mg/kg; format: functional; details: route intraperitoneal; in short: as §3
Mus musculus [13] = test: The compound was tested for mean survival time for 15 mice implanted Intraperitoneally with P-388/FU Leukemia cell line at 240 mg/kg; format: functional; details: route intraperitoneal; in short: as §3
Mus musculus [14] = test: The compound was tested for mean survival time for 15 mice implanted Intraperitoneally with P-388/FU Leukemia cell line at 360 mg/kg; format: functional; details: route intraperitoneal; in short: as §3
Mus musculus [15] = test: The compound was tested for change in weight for mice implanted intraperitoneally with P-388/0 Leukemia cell line at 160 mg/kg; format: functional; details: route intraperitoneal
In short: (§4)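 Male BDF1 mice inoculated ip on day 0 with 1 × 10^6 leukemia cells (six mice per group, average weight 22 g). Dosing ip once daily for 5 consecutive days starting 24 h after implantation. Fluoropyrimidine references in 0.9% saline; prodrugs formulated with Emulphor 620; vehicle controls 0.2 mL. Percent body weight change recorded per group.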

Mus musculus [16] = test: The compound was tested for change in weight for mice implanted intraperitoneally with P-388/0 Leukemia cell line at 240 mg/kg; format: functional; details: route intraperitoneal; in short: as §4
Mus musculus [17] = test: The compound was tested for change in weight for mice implanted intraperitoneally with P-388/0 Leukemia cell line at 360 mg/kg; format: functional; details: route intraperitoneal; in short: as §4
Mus musculus [18] = test: The compound was tested for change in weight for mice implanted intraperitoneally with P-388/FU Leukemia cell line at 160 mg/kg; format: functional; details: route intraperitoneal; in short: as §4
Mus musculus [19] = test: The compound was tested for change in weight for mice implanted intraperitoneally with P-388/FU Leukemia cell line at 240 mg/kg; format: functional; details: route intraperitoneal; in short: as §4
Mus musculus [20] = test: The compound was tested for change in weight for mice implanted intraperitoneally with P-388/FU Leukemia cell line at 360 mg/kg; format: functional; details: route intraperitoneal; in short: as §4

SMILES: CC(=O)O[C@H]1C[C@H](n2cc(F)c(=O)[nH]c2=O)O[C@@H]1COP(=O)(OCOC(=O)C(C)(C)C)OCOC(=O)C(C)(C)C
- IC50 (CHO [1]): 5 µM
- IC50 (CHO [2]): 5 µM
- ILS at 360 mg/kg (Mus musculus [3]): 45%
- ILS at 160 mg/kg (Mus musculus [4]): 36%
- ILS at 160 mg/kg (Mus musculus [5]): 36%
- ILS at 240 mg/kg (Mus musculus [6]): 45%
- ILS at 360 mg/kg (Mus musculus [7]): 82%
- ILS at 240 mg/kg (Mus musculus [8]): 45%
- MST (Mus musculus [9]): 15 days
- MST (Mus musculus [10]): 16 days
- MST (Mus musculus [11]): 20 days
- MST (Mus musculus [12]): 15 days
- MST (Mus musculus [13]): 16 days
- MST (Mus musculus [14]): 16 days
- Weight change (Mus musculus [15]): -9%
- Weight change (Mus musculus [16]): -15%
- Weight change (Mus musculus [17]): -15%
- Weight change (Mus musculus [18]): -9%
- Weight change (Mus musculus [19]): -12%
- Weight change (Mus musculus [20]): -13%
